{
  "source": "ChEMBL document CHEMBL1122328",
  "about": "“Hypolipidemic activity of phthalimide derivatives. 2. N-phenylphthalimide and derivatives” (1983)",
  "key": {"[1]": {"tested_on": "Mus musculus", "assay": "In vitro effect on CF1 male mouse onAc-CoA carboxylase after 16 days at a dose of 20 (mg/kg)/day", "type": "functional", "settings": "in the assay text read “In vivo” for “In vitro”", "how_it_was_run": "(§1)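 Mice (CF1 males) given agent ip daily for 16 days in 1% carboxymethylcellulose; liver 10% homogenate in 0.25 M sucrose + 0.001 M EDTA. Acetyl-CoA carboxylase first polymerized 30 min at 37 °C, then incubated 30 min at 37 °C with sodium [14C]bicarbonate (41.0 mCi/mmol); incorporated label counted. Activity as % of vehicle control; N = 6.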"}, "[2]": {"tested_on": "Mus musculus", "assay": "In vitro effect on CF1 male mouse on Fatty acid synthetase after 16 days at a dose of 40 (mg/kg)/day", "type": "functional", "how_it_was_run": "(§2)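 In vivo enzyme study. CF₁ male mice were dosed ip for 16 days in 1% CMC, and liver was homogenised to 10% in 0.25 M sucrose with 0.001 M EDTA. Enzymes assayed: acetyl-CoA synthetase as hydroxamate at 540 nm after 30 min at 37 °C; HMG CoA reductase with [1-¹⁴C]acetate in 9000g supernatant for 60 min at 37 °C; fatty acid synthetase with [2-¹⁴C]malonyl-CoA; acyltransferase with [³H]glycerol 3-phosphate and microsomes for 10 min; phosphatidate phosphohydrolase as released phosphate at 820 nm after 30 min. N = 6; reported as % control.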"}, "[3]": {"tested_on": "Mus musculus", "assay": "In vitro effect on CF1 male mouse on Ac-CoA synthetase after 16 days at a dose of 60 (mg/kg)/day", "type": "functional", "how_it_was_run": "as §2"}, "[4]": {"tested_on": "Mus musculus", "assay": "In vitro effect on CF1 male mouse on Fatty acid synthetase after 16 days at a dose of 20 (mg/kg)/day", "type": "functional", "how_it_was_run": "as §2"}, "[5]": {"tested_on": "Mus musculus", "assay": "Effect on Serum cholesterol levels on CF1 male mice at a dose of 50 (mg/kg)/day after 16 days", "type": "functional", "how_it_was_run": "(§3)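 CF1 male mice (~25 g), drug suspended in 1% carboxymethylcellulose in water, given ip daily for 16 days; n = 6; vehicle control. Tail-vein blood on days 9 and 16, serum cholesterol by modified Liebermann–Burchard reaction; day-14 serum triglyceride by commercial kit; expressed as % control.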"}, "[6]": {"tested_on": "Mus musculus", "assay": "In vitro effect on CF1 male mouse onAc-CoA carboxylase after 16 days at a dose of 60 (mg/kg)/day", "type": "functional", "how_it_was_run": "as §1"}, "[7]": {"tested_on": "Mus musculus", "assay": "Effect on Serum cholesterol levels on CF1 male mice at a dose of 20 (mg/kg)/day after 16 days", "type": "functional", "how_it_was_run": "as §3"}, "[8]": {"tested_on": "Mus musculus", "assay": "Effect on phospholipids from CF1 male mice after 16 days at a dose of 60 (mg/kg/day)", "type": "functional", "how_it_was_run": "(§4)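 Dosing was ip in CF₁ male mice (~25 g) for 16 days, with compound suspended in 1% carboxymethylcellulose. Liver was then taken and homogenised to 10% in 0.25 M sucrose with 0.001 M EDTA. Lipid was extracted from a 2 mL aliquot by the Folch and Bligh–Dyer methods and total mg of lipid was weighed. Cholesterol (Liebermann–Burchard), triglycerides (kit), neutral lipids and phospholipids were then measured; N = 6; reported as % of vehicle control.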"}, "[9]": {"organism": "Mus musculus", "assay": "In vitro effect on CF1 male mouse on Ac-CoA carboxylase", "type": "functional", "how_it_was_run": "(§5)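 In vitro test on 10% CF₁ male mouse liver homogenate (0.25 M sucrose, 0.001 M EDTA) with 2.5 μmol test drug. Assays: acetyl-CoA synthetase and citrate lyase as hydroxamate at 540 nm, 30 min, 37 °C; citrate exchange from [¹⁴C]citrate-loaded mitochondria after 10 min with drug; side-chain oxidation by ¹⁴CO₂ from [26-¹⁴C]cholesterol, 18 h, 37 °C; acetyl-CoA carboxylase by [¹⁴C]bicarbonate fixation after 30 min polymerization then 30 min at 37 °C.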"}, "[10]": {"tested_on": "Mus musculus", "assay": "Effect on cholesterol from CF1 male mice after 16 days at a dose of 10 (mg/kg/day)", "type": "functional", "how_it_was_run": "(§6)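 CF1 male mice dosed ip for 16 days at 10–60 (mg/kg)/day; liver taken and 10% homogenate made in 0.25 M sucrose + 0.001 M EDTA; aliquot extracted by Folch and Bligh–Dyer methods, mg lipid weighed, cholesterol measured by Liebermann–Burchard method; n = 6; % of 1% CMC control.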"}, "[11]": {"tested_on": "Mus musculus", "assay": "Effect on neutral lipids from CF1 male mice after 16 days at a dose of 20 (mg/kg/day)", "type": "functional", "how_it_was_run": "as §4"}, "[12]": {"tested_on": "Mus musculus", "assay": "In vitro effect on CF1 male mouse on HMGCoA reductase after 16 days at a dose of 10 (mg/kg)/day", "type": "functional", "how_it_was_run": "as §2"}, "[13]": {"tested_on": "Mus musculus", "assay": "Effect on neutral lipids from CF1 male mice after 16 days at a dose of 60 (mg/kg/day)", "type": "functional", "how_it_was_run": "as §4"}, "[14]": {"tested_on": "Mus musculus", "assay": "In vitro effect on CF1 male mouse on phosphatidate phosphohydrolase after 16 days at a dose of 60 (mg/kg)/day", "type": "functional", "how_it_was_run": "(§7)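 CF1 male mice dosed ip daily for 16 days, drug suspended in 1% carboxymethylcellulose; liver taken as 10% homogenate in 0.25 M sucrose + 0.001 M EDTA. Phosphatidate phosphohydrolase measured as inorganic phosphate released from phosphatidic acid after 30 min, developed with ascorbic acid/ammonium molybdate, read at 820 nm. Expressed as % of 1% CMC vehicle control; N = 6.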"}, "[15]": {"tested_on": "Mus musculus", "assay": "In vivo effect on CF1 male mouse on Lipid content after 16 days at a dose of 20 (mg/kg)/day"}, "[16]": {"tested_on": "Mus musculus", "assay": "Effect on Serum triglceride levels on CF1 male mice at a dose of 25 (mg/kg)/day after 14 days", "type": "functional", "how_it_was_run": "as §3"}, "[17]": {"tested_on": "Mus musculus", "assay": "Effect on Serum triglceride levels on CF1 male mice at a dose of 20 (mg/kg)/day after 14 days", "type": "functional", "how_it_was_run": "as §3"}, "[18]": {"organism": "Mus musculus", "assay": "In vitro effect on CF1 male mouse on Mitochondrial citrate exchange", "type": "functional", "how_it_was_run": "as §5"}, "[19]": {"tested_on": "Mus musculus", "assay": "Effect on Serum cholesterol levels on CF1 male mice at a dose of 100 (mg/kg)/day after 16 days", "type": "functional", "how_it_was_run": "as §3"}, "[20]": {"tested_on": "Rattus norvegicus", "assay": "Effect on Chylomicrons of Phospholipids Holtzman rats after 14 days administration", "type": "functional", "how_it_was_run": "(§8)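 Holtzman male rats (~400 g) given drug at 20 (mg/kg)/day for 14 days; on day 14 blood taken from the abdominal aorta and serum separated by centrifugation at 3500 rpm; lipid and protein content of the lipoprotein fractions measured.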"}, "[21]": {"tested_on": "Mus musculus", "assay": "In vitro effect on CF1 male mouse on HMGCoA reductase after 16 days at a dose of 40 (mg/kg)/day", "type": "functional", "how_it_was_run": "as §2"}, "[22]": {"tested_on": "Mus musculus", "assay": "In vitro effect on CF1 male mouse on phosphatidate phosphohydrolase after 16 days at a dose of 40 (mg/kg)/day", "type": "functional", "how_it_was_run": "as §7"}, "[23]": {"tested_on": "Mus musculus", "assay": "Effect on Serum cholesterol levels on CF1 male mice at a dose of 25 (mg/kg)/day after 9 days", "type": "functional", "how_it_was_run": "as §3"}, "[24]": {"tested_on": "Mus musculus", "assay": "Effect on cholesterol from CF1 male mice after 16 days at a dose of 20 (mg/kg/day)", "type": "functional", "how_it_was_run": "as §6"}, "[25]": {"organism": "Mus musculus", "assay": "Effect on Serum triglceride levels on Hyperlipidemic induced mice After 2-week diet", "type": "functional", "how_it_was_run": "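Mice fed atherogenic diet for 2 weeks to raise serum lipids, then given drug at 20 (mg/kg)/day ip for a further 2 weeks; serum cholesterol and triglyceride measured after the diet and after 14 days dosing; n = 6; compared with 1% CMC and diet-only controls; % control.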"}, "[26]": {"tested_on": "Rattus norvegicus", "assay": "Effect on Chylomicrons of Protein Holtzman rats after 14 days administration", "type": "functional", "how_it_was_run": "as §8"}, "[27]": {"tested_on": "Rattus norvegicus", "assay": "Effect on Serum cholesterol levels on Holtzman rats at a dose of 10 (mg/kg)/day after 9 days", "type": "functional", "how_it_was_run": "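Holtzman male rats (~200 g) dosed orally by intubation needle daily for 16 days, drug suspended in 1% carboxymethylcellulose; n = 6; vehicle control. Tail-vein serum cholesterol on days 9 and 16 by modified Liebermann–Burchard reaction; day-14 serum triglyceride by commercial kit; % control.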"}},
  "data": [
    {"smiles": "CC(=O)c1ccccc1N1C(=O)c2ccccc2C1=O", "values": [
      {"measurement": "Control", "setting": "[1]", "result": 41, "unit": "%"},
      {"measurement": "Control", "setting": "[2]", "result": 94, "unit": "%"},
      {"measurement": "Control", "setting": "[3]", "result": 86, "unit": "%"},
      {"measurement": "Control", "setting": "[4]", "result": 97, "unit": "%"},
      {"measurement": "Control", "setting": "[5]", "result": 29, "unit": "%"},
      {"measurement": "Control", "setting": "[6]", "result": 57, "unit": "%"},
      {"measurement": "Serum cholesterol (% of control)", "setting": "[7]", "result": 43, "unit": "%"},
      {"measurement": "Control", "setting": "[8]", "result": 86, "unit": "%"},
      {"measurement": "Control", "setting": "[9]", "result": 35, "unit": "%"},
      {"measurement": "Control", "setting": "[10]", "result": 73, "unit": "%"},
      {"measurement": "Control", "setting": "[11]", "result": 65, "unit": "%"},
      {"measurement": "Control", "setting": "[12]", "result": 98, "unit": "%"},
      {"measurement": "Control", "setting": "[13]", "result": 62, "unit": "%"},
      {"measurement": "Control", "setting": "[14]", "result": 98, "unit": "%"},
      {"measurement": "Control", "setting": "[15]", "result": 85, "unit": "%"},
      {"measurement": "Control", "setting": "[16]", "result": 61, "unit": "%"},
      {"measurement": "Control", "setting": "[17]", "result": 56, "unit": "%"},
      {"measurement": "Control", "setting": "[18]", "result": 76, "unit": "%"},
      {"measurement": "Control", "setting": "[19]", "result": 26, "unit": "%"},
      {"measurement": "Control", "setting": "[20]", "result": 171, "unit": "%"},
      {"measurement": "Control", "setting": "[21]", "result": 84, "unit": "%"},
      {"measurement": "Control", "setting": "[22]", "result": 54, "unit": "%"},
      {"measurement": "Control", "setting": "[23]", "result": 74, "unit": "%"},
      {"measurement": "Control", "setting": "[24]", "result": 73, "unit": "%"},
      {"measurement": "Control", "setting": "[25]", "result": 131, "unit": "%"},
      {"measurement": "Control", "setting": "[26]", "result": 91, "unit": "%"},
      {"measurement": "Control", "setting": "[27]", "result": 66, "unit": "%"}
    ]}
  ]
}
